From ChEMBL document CHEMBL3217692, “Synthesis and cytotoxicity evaluation of novel pyrido[3,4-d]pyrimidine derivatives as potential anticancer agents” (2012)

What was measured:
Format in all cases: functional
MCF7 = test: Cytotoxicity against human MCF7 cells assessed as cell growth at 10 uM after 48 hrs by sulforhodamine B assay relative to control; settings: MCF7, 48 h, read-out: Activity
Outline: (§1)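 Adherent cells were grown in RPMI 1640 with 5% FBS and 2 mM L-glutamine, seeded at 5000–40 000 cells/well by doubling time, and held 24 h at 37 °C, 5% CO2 before drug. Time-zero plates were TCA-fixed. Compound in DMSO, single dose 10 μM, 48 h. Cells were fixed with cold TCA (final 10%, 60 min, 4 °C) and stained with 0.4% SRB. Bound dye was dissolved in 10 mM Tris base and read at 515 nm. Percent growth was derived from time-zero, control and treated absorbances.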

MDA-MB-468 = test: Cytotoxicity against human MDA-MB-468 cells assessed as cell growth at 10 uM after 48 hrs by sulforhodamine B assay relative to control; settings: MDA-MB-468, 48 h, read-out: Activity; outline: as §1
[1] = Cytotoxicity against human UO31 cells assessed as cell growth at 10 uM after 48 hrs by sulforhodamine B assay relative to control; settings: UO-31, 48 h, read-out: Activity
Outline: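 NCI-60 single-dose screen. Cells were grown in RPMI 1640 with 5% FBS and 2 mM L-glutamine, seeded at 5000–40 000 cells/well according to doubling time, and pre-incubated 24 h at 37 °C, 5% CO2. Time-zero plates were TCA-fixed at dosing. Compound in DMSO was given at 10 μM for 48 h. Cells were then fixed in cold TCA, stained with 0.4% SRB, solubilised in 10 mM Tris base and read at 515 nm. Growth % was calculated from time-zero, control and treated absorbances.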

SMILES	growth at 10 µM (MCF7) [%]	growth at 10 µM (MDA-MB-468) [%]	growth at 10 µM [1] [%]
COc1nccc2c(Nc3ccccc3)nc(N)nc12	78.5	56.5	88.3
COc1nccc2c(Nc3ccc(Cl)cc3)nc(N)nc12	62.2	60	42.9
COc1ccc(Nc2nc(N)nc3c(OC)nccc23)cc1	73	76.3	57.7
COc1nccc2c(Sc3ccccc3)nc(N)nc12	91.9	112	75.3
COc1nccc2c(-c3ccccc3)nc(N)nc12	96.5	98.2	93.8
COc1ccc(-c2nc(N)nc3c(OC)nccc23)cc1	86.3	97.9	108
COc1nccc2c(-c3ccc(Cl)cc3)nc(N)nc12	75.3	90.3	86.2
Nc1nc(Nc2ccccc2)c2ccnc(O)c2n1	80.8	126	73.7
Nc1nc(Nc2ccc(Cl)cc2)c2ccnc(O)c2n1	81	135	54.5
COc1ccc(Nc2nc(N)nc3c(O)nccc23)cc1	79.7	118	64.6
Nc1nc(Sc2ccccc2)c2ccnc(O)c2n1	91.6	120	86.8
Nc1nc(-c2ccccc2)c2ccnc(O)c2n1	111	101	91.9
COc1ccc(-c2nc(N)nc3c(O)nccc23)cc1	95.7	110	94.6
Nc1nc(-c2ccc(Cl)cc2)c2ccnc(O)c2n1	94.1	108	96.9
Nc1nc(-c2cccc(F)c2)c2ccnc(O)c2n1	83.3	107	117
